Laboratory results as given in ChEMBL document CHEMBL1130204, “3 alpha-Hydroxy-3 beta-(phenylethynyl)-5 beta-pregnan-20-ones: synthesis and pharmacological activity of neuroactive steroids with high affinity for GABAA receptors” (J Med Chem, 1997).

Legend:
[1] = target: GABA-A receptor; anion channel; experiment: (§1) In vitro inhibition of [35S]TBPS binding to Gamma-aminobutyric acid A receptor in rat brain cortical membranes in the presence of 5 uM GABA (low affinity); format: cell membranes, Membrane
Procedure, shortened: (§2)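 Rat cortical P2 membranes washed in 200 mM NaCl/50 mM Na-K phosphate pH 7.4, incubated 90 min at room temperature with 2 nM [35S]TBPS, 5 µM GABA and test drug in DMSO (final 0.5%). Nonspecific binding defined with 2 µM unlabeled TBPS. Filtration, scintillation counting. Fits to one- or two-component, full or partial inhibition models chosen by F-test; IC50 and Imax as mean ± SEM of individual experiments.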

[2] = target: GABA-A receptor; anion channel; experiment: In vitro inhibition of [35S]TBPS binding to Gamma-aminobutyric acid A receptor in rat brain cortical membranes in the presence of 5 uM GABA (high affinity); format: cell membranes, Membrane; procedure, shortened: as §2
Mus musculus [3] = experiment: Percent of animals (n=8) not exhibiting PTZ-induced ( Pentylentetrazol protection) seizures 10 min following a 10 mg/kg ip dose of steroid.; format: functional; conditions: route intraperitoneal
Procedure, shortened: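 Male NSA mice (15-20 g), n = 8. […] Mice watched 30 min for clonic seizure (forelimb clonus ≥3 s). Read-out is the percent of mice protected.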

Rattus norvegicus [4] = species: Rattus norvegicus; experiment: The maximum inhibitory potency was calculated by fitting [35S]TBPS inhibition data to a sigmoid function (rat brain cortical P2 membranes) (high affinity); format: functional
Procedure, shortened: (§3)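 Rat cortical P2 membranes, washed in 200 mM NaCl/50 mM Na-K phosphate pH 7.4, incubated 90 min at room temperature with 2 nM [35S]TBPS, 5 µM GABA and test drug in DMSO (final 0.5%). Nonspecific binding taken with 2 µM unlabeled TBPS. Filtration, then scintillation counting. Partial vs full and one- vs two-component models chosen by F-test. IC50 and Imax come from individual experiments, given as mean ± SEM of 3–4.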

Rattus norvegicus [5] = species: Rattus norvegicus; experiment: (§4) The maximum inhibitory potency was calculated by fitting [35S]TBPS inhibition data to a sigmoid function (rat brain cortical P2 membranes) (low affinity); format: functional; procedure, shortened: as §3
[6] = target: GABA-A receptor; anion channel; experiment: as §1; format: cell membranes, Membrane; procedure, shortened: as §3; remark: listed apart in the source
[7] = target: GABA-A receptor; anion channel; experiment: In vitro inhibition of [35S]TBPS binding to Gamma-aminobutyric acid A (GABA-A) receptor of rat brain cortical membranes in the presence of 5 uM GABA(high affinity); format: cell membranes, Membrane; procedure, shortened: as §3
[8] = target: T1, Gamma-aminobutyric acid receptor subunit gamma-1 (Rattus norvegicus, UniProt P23574); experiment: In vitro for inhibition of [35S]TBPS binding in rat brain cortical membranes in the presence of 5 uM GABA in two-component inhibition curve; format: functional, cell membranes, Membrane; procedure, shortened: as §3
Rattus norvegicus [9] = species: Rattus norvegicus; experiment: (§5) The maximum inhibitory potency was calculated by fitting [35S]TBPS inhibition data to a sigmoid function (rat brain cortical P2 membranes); format: functional; procedure, shortened: as §3
[10] = target: T2, GABA-A receptor; alpha-1/beta-2/gamma-2 (Homo sapiens, UniProt P14867+P18507+P47870); experiment: Steroid potentiation of 5% GABA responses in Xenopus oocytes expressing human alpha-1-beta-2-gamma-2L subunits of GABA-A receptor; format: functional, cell-based, Oocyte
T2 sequence (P14867 whole entry): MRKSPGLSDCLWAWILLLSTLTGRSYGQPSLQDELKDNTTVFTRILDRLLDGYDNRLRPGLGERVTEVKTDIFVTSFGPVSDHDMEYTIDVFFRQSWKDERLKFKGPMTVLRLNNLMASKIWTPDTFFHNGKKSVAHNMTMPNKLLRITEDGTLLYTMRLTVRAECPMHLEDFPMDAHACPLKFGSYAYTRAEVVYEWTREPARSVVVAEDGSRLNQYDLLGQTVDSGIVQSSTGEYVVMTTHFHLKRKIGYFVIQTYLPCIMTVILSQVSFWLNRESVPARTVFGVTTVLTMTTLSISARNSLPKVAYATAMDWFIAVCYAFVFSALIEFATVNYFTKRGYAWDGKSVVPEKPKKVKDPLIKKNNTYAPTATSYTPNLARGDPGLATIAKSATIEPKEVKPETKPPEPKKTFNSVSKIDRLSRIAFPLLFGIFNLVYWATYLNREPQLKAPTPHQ
T2 sequence (P47870 whole entry): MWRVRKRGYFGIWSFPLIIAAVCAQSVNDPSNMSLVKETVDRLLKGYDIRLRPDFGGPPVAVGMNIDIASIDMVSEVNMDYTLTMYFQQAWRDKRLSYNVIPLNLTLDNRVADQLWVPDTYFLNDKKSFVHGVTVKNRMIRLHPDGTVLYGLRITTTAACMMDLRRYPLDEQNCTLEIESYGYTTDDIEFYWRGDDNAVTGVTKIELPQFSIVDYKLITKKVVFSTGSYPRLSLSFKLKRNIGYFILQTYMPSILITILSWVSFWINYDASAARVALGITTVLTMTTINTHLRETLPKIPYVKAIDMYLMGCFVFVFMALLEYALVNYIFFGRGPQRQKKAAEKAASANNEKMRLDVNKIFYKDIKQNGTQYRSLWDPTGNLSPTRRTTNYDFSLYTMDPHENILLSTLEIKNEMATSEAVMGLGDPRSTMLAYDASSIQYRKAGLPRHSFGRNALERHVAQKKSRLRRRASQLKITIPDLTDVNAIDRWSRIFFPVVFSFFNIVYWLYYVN
T2 sequence (P18507 whole entry): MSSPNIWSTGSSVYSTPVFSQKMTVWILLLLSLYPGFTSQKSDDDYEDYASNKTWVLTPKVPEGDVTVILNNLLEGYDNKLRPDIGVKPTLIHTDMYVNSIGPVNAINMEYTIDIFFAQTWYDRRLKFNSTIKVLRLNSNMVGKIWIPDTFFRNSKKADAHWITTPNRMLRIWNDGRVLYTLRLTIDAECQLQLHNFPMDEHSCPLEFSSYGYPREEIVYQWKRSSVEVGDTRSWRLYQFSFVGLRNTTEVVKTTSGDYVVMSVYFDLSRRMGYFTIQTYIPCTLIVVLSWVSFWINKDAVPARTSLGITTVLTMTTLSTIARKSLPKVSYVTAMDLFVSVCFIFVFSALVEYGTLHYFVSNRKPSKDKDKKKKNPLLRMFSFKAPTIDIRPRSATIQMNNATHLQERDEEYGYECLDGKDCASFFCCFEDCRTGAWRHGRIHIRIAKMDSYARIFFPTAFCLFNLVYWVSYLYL
Procedure, shortened: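 Xenopus oocytes injected with α1, β2, γ2L cRNAs (~1 ng each). Two-electrode voltage clamp at -70 mV in frog Ringer's, pH 7.4. GABA set to give about 5% of the maximal (1 mM GABA) current. Steroid stocks in DMSO diluted into Ringer's, DMSO 0.3%. Modulation is potentiation plus any direct steroid current, fitted to a four-parameter logistic. Mean ± SEM.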

[11] = target: GABA-A receptor; alpha-1/beta-2/gamma-2 (Homo sapiens) (UniProt P14867+P47870+P18507); experiment: Efficacy as fractional response (FR) relative to GABA maximum current elicited in the Xenopus oocytes; format: functional, cell-based; conditions: Oocyte
Procedure, shortened: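 Xenopus oocytes expressing α1β2γ2L GABAA receptors (~1 ng each cRNA), two-electrode voltage clamp at -70 mV in frog Ringer's pH 7.4. GABA set to give ~5% of maximal current (1 mM GABA). Steroid co-applied with 0.3% DMSO. Response taken as potentiation plus any direct current, expressed as a fraction of GABA maximum, fit to a four-parameter logistic.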

[12] = The slope value for efficacy and response
Procedure, shortened: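 Oocytes expressing α1β2γ2L GABAA receptors under two-electrode voltage clamp in frog Ringer's pH 7.4. GABA or steroid concentration-response data fitted to a four-parameter logistic equation to derive slope. Mean ± SEM.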

Mus musculus [13] = experiment: Anticonvulsant potency that produces blockade of MES-induced seizures when administered intraperitoneally; format: functional; conditions: ip
Procedure, shortened: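 Male NSA mice given steroid ip in 50% HP-β-CD 30 min before corneal electroshock (50 mA, 60 pulses/s, 0.8 ms pulses, 1 s). End-point is tonic hindlimb extension >90° within 30 s. Quantal dose-response; ED50 reported with 95% CI.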

Mus musculus [14] = experiment: Anticonvulsant potency that produces blockade of PTZ-induced seizures when administered intraperitoneally; format: functional; conditions: ip
Procedure, shortened: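 Male NSA mice given steroid ip in 50% HP-β-CD 30 min before PTZ 85 mg/kg sc. Mice watched 30 min for forelimb clonus ≥3 s. Quantal dose-response; ED50 reported with 95% confidence interval.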

Rattus norvegicus [15] = species: Rattus norvegicus; experiment: as §5; format: functional; procedure, shortened: as §2; remark: listed apart in the source
[16] = Toxic dose that produces increase in hanging-wire failure; format: toxicity; conditions: mouse
Procedure, shortened: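 Male NSA mice, 15–20 g, given steroid ip in 50% HP-β-CD 30 min before testing. Hanging wire of 2 mm diameter, 25 cm above padding. A pass means both hindpaws reach the wire within 5 s. Quantal scoring; TD50 with 95% confidence interval.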

[17] = Slope value was determined
[18] = target: T1, Gamma-aminobutyric acid receptor subunit gamma-1; experiment: In vitro inhibition of [35S]-TBPS binding to Gamma-aminobutyric acid A receptor in rat brain cortical membranes in the presence of 5 uM GABA (low affinity); format: functional, cell membranes, Membrane; procedure, shortened: as §3
Rattus norvegicus [19] = species: Rattus norvegicus; experiment: as §4; format: functional; procedure, shortened: as §2; remark: listed apart in the source
[20] = target: GABA-A receptor; anion channel; experiment: In vitro inhibition of [35S]TBPS binding to gamma-aminobutyric-acid A receptor in rat brain cortical membranes in the presence of 5 uM GABA.; format: cell membranes, Membrane
Procedure, shortened: as §3, with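 “F-test.” for “F-test. IC50 and Imax come from individual experiments, given as mean ± SEM of 3–4.”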

T1 sequence (P23574 whole entry): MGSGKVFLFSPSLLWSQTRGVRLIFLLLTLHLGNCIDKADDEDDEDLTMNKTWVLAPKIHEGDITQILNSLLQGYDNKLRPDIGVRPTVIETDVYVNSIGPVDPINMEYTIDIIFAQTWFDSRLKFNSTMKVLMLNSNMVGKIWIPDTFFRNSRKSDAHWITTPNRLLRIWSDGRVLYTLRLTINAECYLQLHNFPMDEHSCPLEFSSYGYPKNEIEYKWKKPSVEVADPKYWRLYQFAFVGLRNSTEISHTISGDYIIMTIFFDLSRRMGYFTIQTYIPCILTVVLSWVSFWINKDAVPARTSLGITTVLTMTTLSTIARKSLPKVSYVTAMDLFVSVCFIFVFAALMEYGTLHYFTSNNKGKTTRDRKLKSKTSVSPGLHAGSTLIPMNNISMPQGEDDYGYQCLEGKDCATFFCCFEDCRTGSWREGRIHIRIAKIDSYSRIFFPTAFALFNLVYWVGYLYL

Structure (SMILES)	IC50 [1] [nM]	IC50 [2] [nM]	PTZ protection (Mus musculus [3]) [%]	Imax (Rattus norvegicus [4]) [%]	Imax (Rattus norvegicus [5]) [%]	IC50 [6] [nM]	IC50 [7] [nM]	IC50 [8] [nM]	Imax (Rattus norvegicus [9]) [%]	EC50 [10] [nM]	Efficacy [11]	Slope [12]	ED50 (Mus musculus [13]) [mg/kg]	ED50 (Mus musculus [14]) [mg/kg]	Imax (Rattus norvegicus [15]) [%]	TD50 [16] [mg/kg]	Slope [17]	IC50 [18] [nM]	Imax (Rattus norvegicus [19]) [%]	IC50 [20] [nM]
CC(=O)c1cccc(C#C[C@@]2(O)CC[C@@]3(C)[C@H](CC[C@@H]4[C@@H]3CC[C@]3(C)[C@@H](C(C)=O)CC[C@@H]43)C2)c1	1500	45	0	34	65															
CC(=O)[C@H]1CC[C@H]2[C@@H]3CC[C@@H]4C[C@@](O)(C#Cc5ccc(C=O)cc5)CC[C@]4(C)[C@H]3CC[C@]12C			0	44	54	1600	67	1600	54	31	0.88	1.3								
CC(=O)c1ccc(C#C[C@@]2(O)CC[C@H]3[C@H](CC[C@@H]4[C@@H]3CC[C@]3(C)[C@@H](C(C)=O)CC[C@@H]43)C2)cc1			100							8.2	0.91		9.2	2.8	97	13.2	1.4			
CC(=O)[C@H]1CC[C@H]2[C@@H]3CC[C@@H]4C[C@@](O)(C#Cc5ccccc5O)CC[C@]4(C)[C@H]3CC[C@]12C			0	30	57		82			340	0.51						1.6	5100		
CC(=O)[C@H]1CC[C@H]2[C@@H]3CC[C@@H]4C[C@@](O)(C#Cc5ccc(N)cc5)CC[C@]4(C)[C@H]3CC[C@]12C	11800	96	13	17						> 1000									84	
CC(=O)c1ccc(C#C[C@@]2(O)CC[C@@]3(C)[C@H](CC[C@@H]4[C@@H]3CC[C@]3(C)[C@@H](C(C)=O)CC[C@@H]43)C2)cc1			75							6.6	0.94		7.4	8.2	106	10	1.2			10
